Data set [1] concerns Mycobacterium tuberculosis H37Rv. The data set can be described thus: Inhibition of Mycobacterium tuberculosis H37Rv ATCC 27294 QcrB assessed as reduction in bacterial growth by resazurin reduction microplate assay. The method in brief: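 REMA in Middlebrook 7H9 with 10% ADC and 5% DMSO. Compounds come from 2 mg/mL DMSO stocks as 10-point 2-fold serial dilutions, with a top concentration of 5–40 µg/mL set by solubility. MIC is the lowest concentration preventing resazurin blue-to-pink conversion. Three independent experiments; the modal or highest value is reported, in µM.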
A general note: Alamar Blue is a resazurin reagent that responds to reducing activity.

A short description of data set [2]: Cytotoxicity against human HepG2 cells assessed as reduction in cell viability measured after 72 hrs by MTT assay. Format: cell-based. The procedure, abridged: (§1)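 Vero (2×10^3 cells/well) or HepG2 (4×10^3 cells/well) grown in DMEM with 10% inactivated FBS, gentamicin and amphotericin B, seeded 24 h, then exposed to compound at 1, 5 and 20 µM (2% DMSO) for 72 h at 37 °C, 5% CO2. MTT (5 mg/mL) added for 4 h; absorbance 570/655 nm. Viability relative to 2% DMSO control wells; CC50 derived.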
For orientation: Tetrazolium dyes change colour on reduction, which living cells bring about.

The next data set deals with RAW264.7. The data set can be described thus: Inhibition of Mycobacterium tuberculosis H37Rv ATCC 27294 QcrB infected in mouse RAW264.7 cells assessed as colony forming unit at 5 uM measured after 5 days (reference value: 4.66 +/- 0.23 log10CFU). As to conditions: time 5.0 day. Format: cell-based.
Data set [3] can be described thus: Cytotoxicity against African green monkey Vero cells assessed as reduction in cell viability measured after 72 hrs by neutral red uptake assay. As to conditions: chlorocebus sabaeus. Format: cell-based. The method in brief:
(§2)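 Vero (2×10^3 cells/well) or HepG2 (4×10^3 cells/well) in DMEM with 10% inactivated FBS, seeded 24 h, treated at 1, 5 and 20 µM in 2% DMSO for 72 h at 37 °C, 5% CO2. After PBS wash, neutral red (25 µg/mL, serum-free medium) for 3 h; dye extracted with acetic acid/EtOH/water (1:50:49) for 30 min; absorbance 562 nm; viability versus 2% DMSO controls.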

Data set [4] can be described thus: Half life in human liver S9 fraction at 2 uM measured after 30 mins in presence of NADPH by HPLC-MS analysis. Format: ADME, subcellular. The method in brief: (§3)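 Compound at 2 µM incubated at 37°C with 1 mg/mL human liver S9 fraction (9,000 × g post-mitochondrial supernatant) containing NADPH. Remaining compound quantified by HPLC-MS/MS at 0, 5, 15 and 30 min to give in vitro disappearance half-life and intrinsic clearance (mL/min/kg). Verapamil served as positive control.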

The nature of data set [5]: Cytotoxicity against human HepG2 cells assessed as reduction in cell viability measured after 72 hrs by neutral red uptake assay. Format: cell-based. The method in brief: as §2
Data set [6] in a line: Cytotoxicity against African green monkey Vero cells assessed as reduction in cell viability measured after 72 hrs by MTT assay. Format: cell-based. As to conditions: chlorocebus sabaeus. The method in brief: as §1
A short description of data set [7]: Intrinsic clearance in human liver S9 fraction at 2 uM measured after 30 mins in presence of NADPH by HPLC-MS analysis. Format: ADME, subcellular. As to conditions: read-out: CLH. The procedure, abridged:
as §3

A short description of data set [8]: Ratio of MIC for inhibition of Mycobacterium tuberculosis H37Rv ATCC 27294 QcrB assessed as reduction in bacterial growth to MIC for inhibition of Mycobacterium tuberculosis PT2 clinical isolate QcrB assessed as reduction in bacterial growth.
A short description of data set [9]: Ratio of MIC for inhibition of Mycobacterium tuberculosis H37Rv ATCC 27294 QcrB assessed as reduction in bacterial growth to MIC for inhibition of Mycobacterium tuberculosis PT12 clinical isolate QcrB assessed as reduction in bacterial growth.
A short description of data set [10]: Ratio of MIC for inhibition of Mycobacterium tuberculosis H37Rv ATCC 27294 QcrB assessed as reduction in bacterial growth to MIC for inhibition of Mycobacterium tuberculosis PT20 clinical isolate QcrB assessed as reduction in bacterial growth.

SMILES strings stand for the structures. Converted amounts (≈) assume the structure as drawn.

For the molecule `COc1ccc2nc(C)cc(OCC(=O)c3ccc(-c4ccccc4)cc3)c2c1`, the MIC in data set [1] was determined as 13 µM (≈ 4.98 µg/mL).
The same measure, in the same setting: for `COc1ccc2nc(C)cc(OCc3cccc(Cl)c3)c2c1` the value was 7.9 µM (≈ 2.48 µg/mL).
For `COc1ccc2nc(C)cc(OCc3ccccc3Cl)c2c1`, the MIC in data set [1] is 18.8 µM (≈ 5.9 µg/mL).
Still for that read-out and setting: the same measure for `COc1ccc2nc(C)cc(OCC(=O)c3ccc(F)cc3)c2c1`: 30.7 µM (≈ 9.99 µg/mL); for `COc1ccc2nc(C)cc(OCc3ccc(C(F)(F)F)cc3)c2c1`: 7.2 µM (≈ 2.5 µg/mL).
As to `COc1ccc2nc(C)cc(OCc3cccc(F)c3)c2c1`, in data set [1], the MIC turned out to be 16.8 µM (≈ 5 µg/mL).
Consider `COc1ccc2nc(C)cc(OCc3ccc([N+](=O)[O-])cc3)c2c1`, for which the MIC in data set [1] is 30.8 µM (≈ 9.99 µg/mL).
For orientation: CC50 means the concentration at which the toxic effect on the cells reaches its halfway point. As usually defined, the half-life is the time needed for the level to fall by half in the phase considered. Turning to `COc1ccc2nc(C)cc(OCC(=O)c3ccccc3)c2c1`, the CC50 at 72 h in data set [2], in [3], in data set [5] and in data set [6] was over 20 µM in each case. The Activity in the data set on RAW264.7 came out at 4.06 log10CFU. In [1], the MIC was found to be 1.3 µM (≈ 0.4 µg/mL). The half-life at 2 µM in data set [4] came to 87.5 min. For the same molecule, in data set [7], the CLint scaled at 2 µM worked out at 7.1 mL/min/kg.
Regarding `COc1ccc2nc(C)cc(OCc3ccc(Cl)cc3)c2c1`, the MIC in data set [1] was 15.9 µM (≈ 4.99 µg/mL).
Consider `COc1ccc2nc(C)cc(OCc3ccc(Cl)c(Cl)c3)c2c1`, for which the CC50 at 72 h in data set [2] was 14.4 µM; in [3], over 20 µM; in data set [5], 14.9 µM; in [6] it was over 20 µM. In addition, the Activity with RAW264.7 was found to be 3.8 log10CFU. In addition, in [1], the MIC was found to be 0.3 µM (≈ 0.104 µg/mL). In [4], the half-life at 2 µM is 30.6 min. In [7], the CLint scaled at 2 µM was found to be 12.6 mL/min/kg.
Consider `COc1ccc2nc(C)cc(OCc3ccc(F)cc3)c2c1`, for which the MIC in [1] worked out at 16.8 µM (≈ 5 µg/mL).
On to `COc1ccc2nc(C)cc(OCc3ccc(C(C)(C)C)cc3)c2c1`, for which the MIC in [1] turned out to be 3.7 µM (≈ 1.24 µg/mL).
`COc1ccc2nc(C)cc(OCc3ccc(F)c(F)c3)c2c1`: in data set [1], the MIC is 3.9 µM (≈ 1.23 µg/mL).
As to `COc1ccc2nc(C)cc(OCC(=O)c3ccc(CC(C)C)cc3)c2c1`, the MIC in [1] was determined as 6.9 µM (≈ 2.51 µg/mL).
Still for that read-out and setting: for `COc1ccc2nc(C)cc(OCc3ccc4c(c3)OCO4)c2c1` the value was 30.9 µM (≈ 9.99 µg/mL); for `COc1cc(COc2cc(C)nc3ccc(OC)cc23)cc(OC)c1`, 29.5 µM (≈ 10 µg/mL).
As to `COc1ccc2nc(C)cc(OCc3ccc(Br)cc3)c2c1`, in [1], the MIC came to 13.9 µM (≈ 4.98 µg/mL).
In the case of `COc1cccc(C(=O)COc2cc(C)nc3ccc(OC)cc23)c1`, the MIC in data set [1] stood at 14.8 µM (≈ 4.99 µg/mL).
Turning to `COc1ccc2nc(C)cc(OCC(=O)c3cccc(Cl)c3)c2c1`, the CC50 at 72 h in [2], in [3], in data set [5] and in data set [6] was over 20 µM each time. The Activity in the data set on RAW264.7 stood at 3.8 log10CFU. Besides, the MIC in [1] turned out to be 1.8 µM (≈ 0.615 µg/mL). The half-life at 2 µM in [4] was determined as 78.2 min. The Ratio in [8], in data set [9] and in data set [10] was 1.9 each time. Also, the CLint scaled at 2 µM in data set [7] was determined as 7.7 mL/min/kg.
With `COc1ccc2nc(C)cc(OCCc3ccccc3)c2c1`, the MIC in [1] turned out to be 34.1 µM (≈ 10 µg/mL).
The same measure, in the same setting: the same measure for `COc1ccc2nc(C)cc(OCC(=O)c3ccc(Br)cc3)c2c1`: 14.6 µM (≈ 5.64 µg/mL); for `COc1ccc2nc(C)cc(OCC(=O)c3ccc(Cl)cc3)c2c1`: 12.9 µM (≈ 4.41 µg/mL).
Regarding `COc1ccc2nc(C)cc(OCc3ccc(C(C)C)cc3)c2c1`, the CC50 at 72 h is 13.1 µM in data set [2], over 20 µM in data set [3], 13 µM in [5] and over 20 µM in [6]. Moreover, the MIC in [1] was determined as 1.9 µM (≈ 0.611 µg/mL). In addition, the half-life at 2 µM in data set [4] was 10 min. The Ratio in [8], in [9] and in [10] was 1.9 throughout. The CLint scaled at 2 µM in data set [7] came to 17.4 mL/min/kg.
Take `COc1ccc2nc(C)cc(OCC(=O)c3ccc(Cl)c(Cl)c3)c2c1`: in data set [1], the MIC came out at 6.6 µM (≈ 2.48 µg/mL).
The same measure, in the same setting: for `COc1ccc2nc(C)cc(OCc3ccc(Br)c(Cl)c3)c2c1` the value was 1.6 µM (≈ 0.628 µg/mL).
Still for that read-out and setting: the same measure for `CO[C@H]1/C=C/O[C@@]2(C)Oc3c(C)c(O)c4c(O)c(c(/C=N/N5CCN(C)CC5)c(O)c4c3C2=O)NC(=O)/C(C)=C\C=C\[C@H](C)[C@H](O)[C@@H](C)[C@@H](O)[C@@H](C)[C@H](OC(C)=O)[C@@H]1C`: 0.05 µM (≈ 0.0411 µg/mL); for `COc1ccc2nc(C)cc(OC(C)C(=O)c3ccccc3)c2c1` (stereo unspecified): 31.1 µM (≈ 9.99 µg/mL).
Still for that read-out and setting: the same measure for `COc1ccc2nc(C)cc(OCc3ccccc3F)c2c1`: 19.2 µM (≈ 5.71 µg/mL).
In the case of `NNC(=O)c1ccncc1`, the MIC in [1] came to 2.3 µM (≈ 0.315 µg/mL).
With `COc1ccc(C(=O)COc2cc(C)nc3ccc(OC)cc23)cc1`, in [1], the MIC stood at 7.4 µM (≈ 2.5 µg/mL).
As to `COc1ccc2nc(C)cc(OCC(=O)c3ccccc3OC)c2c1`, in data set [1], the MIC amounted to 29.6 µM (≈ 9.99 µg/mL).
With `COc1ccc2nc(C)cc(OCc3cccc(C(F)(F)F)c3)c2c1`, the MIC in data set [1] was 7.2 µM (≈ 2.5 µg/mL).
Still for that read-out and setting: the same measure for `COc1ccc2nc(C)cc(OCC(=O)c3ccc(C)cc3)c2c1`: 15.6 µM (≈ 5.01 µg/mL); for `COc1ccc2nc(C)cc(OCc3cccc(Br)c3)c2c1`: 13.9 µM (≈ 4.98 µg/mL); for `COc1ccc2nc(C)cc(OCc3cccc(Cl)c3Cl)c2c1`: 28.7 µM (≈ 9.99 µg/mL).
On the same count and under the same terms, the same measure for `COc1ccc2nc(C)cc(OCc3ccc4ccccc4c3)c2c1`: 7.6 µM (≈ 2.5 µg/mL).
The same measure, in the same setting: the same measure for `COc1cccc(COc2cc(C)nc3ccc(OC)cc23)c1`: 32.3 µM (≈ 9.99 µg/mL); for `COc1ccc2nc(C)cc(OCc3ccccc3)c2c1`: 5.6 µM (≈ 1.56 µg/mL).

The values above are taken from ChEMBL document CHEMBL4680209, “Design, synthesis, and evaluation of new 2-(quinoline-4-yloxy)acetamide-based antituberculosis agents” (Eur J Med Chem, 2020).
